Where only a bound is given, the exact number is not on record here.

The experiment has as its system HIV-1 (antiviral activity in human PBM cells). As to the kind of experiment: Anti-HIV-1 activity determined in human peripheral blood mononuclear PBM cells, expressed as EC50. Summed up: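 PHA-stimulated (2-3 days) human PBM cells from healthy seronegative donors were infected with HIV-1 LAI for 1 h in bulk, then placed into 10-fold serial compound dilutions. Medium contained IL-2 and DEAE-dextran. After 5 days at 37 °C, supernatant virus was pelleted and RT activity measured. EC50 was taken from the concentration-response curve by the median effect method.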
As for `Nc1nc2c(ncn2[C@H]2CC(F)(F)[C@H](CO)O2)c(=O)[nH]1`, the EC50 was above 100 µM.

Compound `O=c1ccn([C@@H]2CC(F)(F)[C@H](CO)O2)c(=O)[nH]1` gave an EC50 above 100 µM.

`Nc1ccn([C@@H]2CC(F)(F)[C@H](CO)O2)c(=O)n1` yielded an EC50 of 11.5 µM.

Consider `Cc1cn([C@@H]2CC(F)(F)[C@H](CO)O2)c(=O)[nH]c1=O`, for which the EC50 was above 100 µM.

In turn, `O=c1[nH]cnc2c1ncn2[C@@H]1CC(F)(F)[C@H](CO)O1` returned an EC50 above 100 µM.

Regarding `O=c1ccn([C@H]2CC(F)(F)[C@H](CO)O2)c(=O)[nH]1`, the 50% effective concentration (EC50) was above 100 µM.

In the case of `Cc1cn([C@H]2CC(F)(F)[C@H](CO)O2)c(=O)[nH]c1=O`, the 50% effective concentration (EC50) was above 100 µM.

With `Nc1nc(=O)n([C@@H]2CC(F)(F)[C@H](CO)O2)cc1F`, the midpoint of the response, the EC50, lay at 8.8 µM.

The compound `Nc1nc2c(ncn2[C@@H]2CC(F)(F)[C@H](CO)O2)c(=O)[nH]1` returned an EC50 above 100 µM.

Compound `Nc1ncnc2c1ncn2[C@H]1CC(F)(F)[C@H](CO)O1` returned an EC50 above 100 µM.

`Nc1ccn([C@H]2CC(F)(F)[C@H](CO)O2)c(=O)n1` came in with an EC50 above 100 µM.

In the case of `O=c1[nH]cnc2c1ncn2[C@H]1CC(F)(F)[C@H](CO)O1`, the EC50 is above 100 µM.

`Nc1ncnc2c1ncn2[C@@H]1CC(F)(F)[C@H](CO)O1`: the EC50 was above 100 µM.

Compound `Nc1nc(=O)n([C@H]2CC(F)(F)[C@H](CO)O2)cc1F` came in with an EC50 above 100 µM.

For `Cc1cn([C@H]2C=C(F)[C@H](CO)O2)c(=O)[nH]c1=O`, the EC50 was above 100 µM.

Regarding `Nc1nc2c(ncn2[C@@H]2C=C(F)[C@H](CO)O2)c(=O)[nH]1`, the EC50 stood at 38.5 µM.

Consider `O=c1[nH]cnc2c1ncn2[C@H]1C=C(F)[C@@H](CO)O1`, for which the EC50 was above 100 µM.

The compound `Nc1ncnc2c1ncn2[C@@H]1C=C(F)[C@H](CO)O1` returned a concentration for a half-maximal effect (EC50) above 100 µM.

In turn, `Nc1ncnc2c1ncn2[C@H]1C=C(F)[C@H](CO)O1` had a 50% effective concentration (EC50) above 100 µM.

`Cc1cn([C@@H]2C=C(F)[C@H](CO)O2)c(=O)[nH]c1=O` gave an EC50 above 100 µM.

As to `Nc1nc2c(ncn2[C@H]2C=C(F)[C@H](CO)O2)c(=O)[nH]1`, the EC50 is above 100 µM.

The values are drawn from BindingDB's records for doi:10.1021/jm0300274 (The University of Georgia, 2003).
